According to ChEMBL document CHEMBL1141763, “Limnophilaspiroketone, a highly oxygenated phenolic derivative from Limnophila geoffrayi” (J Nat Prod, 2005):

These molecules were tested against NAD(P)H dehydrogenase [quinone] 1 (Homo sapiens) (UniProt P15559) (assay: Induction of quinone reductase).
Procedure, shortened: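 Quinone reductase induction measured in cultured mouse Hepa 1c1c7 hepatoma cells, following a previously described method. Activity is reported as CD, the concentration that doubles QR induction, in µg/mL.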

NAD(P)H dehydrogenase [quinone] 1 (Homo sapiens), sequence (P15559 whole entry): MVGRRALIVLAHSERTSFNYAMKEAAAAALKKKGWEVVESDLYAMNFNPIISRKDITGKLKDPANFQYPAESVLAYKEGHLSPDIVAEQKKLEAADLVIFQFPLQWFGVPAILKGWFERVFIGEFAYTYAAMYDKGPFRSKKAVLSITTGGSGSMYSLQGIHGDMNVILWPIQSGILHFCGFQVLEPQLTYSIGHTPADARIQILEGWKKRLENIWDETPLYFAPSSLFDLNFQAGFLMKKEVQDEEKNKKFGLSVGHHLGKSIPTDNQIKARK

| SMILES | CD [µg/mL] |
| --- | --- |
| COc1ccc(-c2cc(=O)c3c(O)c(OC)c(OC)c(OC)c3o2)cc1 | > 20 |
| CC1(C)CC[C@]2(C(=O)O)CC[C@]3(C)C(=CC[C@@H]4[C@@]5(C)CC[C@H](O)C(C)(C)[C@@H]5[C@H](O)C[C@]43C)[C@@H]2C1 | > 20 |
| CC(C)=CCC/C(C)=C\CC/C(C)=C\Cc1cc(C(=O)O)ccc1O | > 20 |
| COc1ccc(-c2cc(=O)c3c(O)c(OC)c(O)c(OC)c3o2)cc1 | > 20 |
| C=C(C)[C@@H]1CC[C@]2(C(=O)O)CC[C@]3(C)[C@H](CC[C@@H]4[C@@]5(C)CC[C@H](O)C(C)(C)[C@@H]5CC[C@]43C)[C@@H]12 | > 20 |
| C[C@@H]1CC[C@]2(C(=O)O)CC[C@]3(C)C(=CC[C@@H]4[C@@]5(C)CC[C@H](O)[C@](C)(CO)[C@@H]5CC[C@]43C)[C@@H]2[C@]1(C)O | > 20 |
| COC(=O)[C@@]1(O)C(OC)=C(OC)C(=O)[C@]12OC(c1ccc(O)cc1)=CC2=O | > 20 |
| CC1(C)CC[C@]2(C(=O)O)CC[C@]3(C)C(=CC[C@@H]4[C@@]5(C)CC[C@H](O)[C@@](C)(CO)[C@@H]5CC[C@]43C)[C@@H]2C1 | > 20 |
| COc1c(OC)c(O)c2c(=O)cc(-c3ccc(O)cc3)oc2c1O | > 20 |
